According to ChEMBL document CHEMBL1134485, “Diguanidino and "reversed" diamidino 2,5-diarylfurans as antimicrobial agents” (2001):

Experiments:
Nucleic Acid [1] = tested on: Nucleic Acid
Candida albicans [2] = experiment: In vitro minimum fungicidal concentration against Candida albicans.; assay type: functional
In short: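 Yeast MFC: after broth macrodilution (RPMI 1640/MOPS pH 7.0, 0.5 × 10³ to 2.5 × 10³ CFU/mL, 35 °C, 48 h or 72 h for C. neoformans, drug 100 to 0.09 µg/mL), 100 µL from tubes with complete inhibition plated on Sabouraud agar; lowest concentration yielding three or fewer colonies recorded.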

Aspergillus fumigatus [3] = experiment: Antimicrobial activity against Aspergillus fumigatus (MIC); assay type: functional
Candida albicans [4] = experiment: In vitro minimum inhibitory concentration against Candida albicans.; assay type: functional
Aspergillus fumigatus [5] = experiment: In vitro minimum fungicidal concentration required to inhibit Aspergillus fumigatus(MFC); assay type: functional
In short: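 Mould MFC: 100 µL aliquots from macrodilution tubes (RPMI 1640/MOPS pH 7.0, 0.5 × 10³ to 2.5 × 10³ CFU/mL conidial inoculum, 30 °C, 48-72 h, drug 100 to 0.09 µg/mL) showing complete growth inhibition plated on Sabouraud agar; MFC taken as lowest drug concentration giving three or fewer colonies.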

Nucleic Acid [6] = tested on: Nucleic Acid; remark: listed apart in the source
[7] = tested on: Mycobacterium tuberculosis; experiment: In vitro minimum inhibitory concentration required to inhibit Mycobacterium tuberculosis; assay type: functional
In short: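 M. tuberculosis H37Rv grown in BACTEC 12B medium; fluorometric broth microdilution (Microplate Alamar Blue Assay). […] MIC = lowest concentration reducing relative fluorescence units by ≥90% relative to control culture. Testing done by TAACF.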

What does the source list for `Cl.Cl.N=C(N)Nc1ccc(-c2ccc(-c3ccc(NC(=N)N)cc3C(F)(F)F)o2)c(C(F)(F)F)c1`?
ΔTm (Nucleic Acid [1]): 0; MFC (Candida albicans [2]): 10 µg/mL; MIC (Aspergillus fumigatus [3]): 100 µg/mL; MIC (Candida albicans [4]): 10 µg/mL; MFC (Aspergillus fumigatus [5]): 100 µg/mL; ΔTm (Nucleic Acid [6]): 5.9; MIC [7]: 8 µg/mL

For `COc1cc(NC(=N)N)ccc1-c1ccc(-c2ccc(NC(=N)N)cc2OC)o1.Cl.Cl`, which ΔTm (Nucleic Acid [1]) is on record?
The ΔTm was 2.8.

What about the MFC (Candida albicans [2]) of the same molecule?
The MFC was 100 µg/mL.

And the MIC (Aspergillus fumigatus [3])?
The MIC was 100 µg/mL.

What about the MIC (Candida albicans [4]) of the same molecule?
Its MIC is 10 µg/mL.

What about the MFC (Aspergillus fumigatus [5]) of the same molecule?
The MFC was 100 µg/mL.

What about the ΔTm (Nucleic Acid [6]) of the same molecule?
The ΔTm was 15.2.

And the MIC [7]?
The MIC was 16 µg/mL.
